These results are taken from ChEMBL document CHEMBL5113379, “4-Oxooctahydroquinoline-1(2H)-carboxamides as hepatitis B virus (HBV) capsid core protein assembly modulators” (Bioorg Med Chem Lett, 2022).

In brackets after ≈: the same amount, converted by molar mass. Where only a bound is given, the exact number is not on record here.

As a reminder, the EC50 is the midpoint of the concentration-response curve. What is called half-life is how long it takes for the measured level to halve. As a reminder, the CC50 is the concentration giving 50% cytotoxicity. In general, Papp A→B refers to the apparent permeability from the apical to the basolateral side of a cell layer. By Papp B→A is commonly meant the apparent permeability from the basolateral to the apical side of a cell layer. What is called efflux ratio is the permeability from basolateral to apical divided by that in the opposite direction, in the common usage. As a reminder, the solubility is the concentration that dissolves in the medium under given conditions. A lower solubility goes with little dissolved substance. Usually Cmax stands for the peak of the concentration-time curve.

One data set relates to Hepatitis B virus. As to the kind of experiment: Antiviral activity against HBV infected in mouse AML12HBV10 cells assessed as reduction in viral replication incubated for 48 hrs and measured by [alpha-32P]UTP-labeled radio-probe based dot blot hybridization assay. The format is functional, organism-based. Particulars: aml12hbv10. In a few lines: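 The test used the stable HBV line AML12HBV10, derived from immortalized mouse hepatocytes (AML12). HBV replication was measured by dot blot hybridization and EC50 was determined.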

Data set [1] can be described thus: Metabolic stability in human liver microsomes assessed as half-life. Format: ADME, Microsome. For orientation: Liver microsomes are a subcellular fraction often used to study metabolism.
Data set [2] is described as follows: Metabolic stability in mouse liver microsomes assessed as half-life. Format: ADME, Microsome.
A short description of data set [3]: Cytotoxicity against mouse […] measured by MTT assay. Format: toxicity, cell-based, AML12HBV10. Particulars: AML12HBV1 cells. In a few lines: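 Cytotoxicity was measured by MTT assay in the stable HBV line AML12HBV10, derived from immortalized mouse hepatocytes (AML12), and CC50 was determined.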
In general terms: Tetrazolium assays rely on reduction of a dye to a coloured formazan, in cell work by metabolically active cells.

The nature of data set [4]: Apparent permeability across apical to basolateral membrane in human Caco-2 cells. Format: ADME, cell-based. For orientation: Caco-2 cells form a polarised layer with tight junctions and transporters.
A short description of data set [5]: Apparent permeability across basolateral to apical membrane in human Caco-2 cells. Format: ADME, cell-based.
The nature of data set [6]: Efflux ratio for apparent permeability across basolateral to apical side to apical to basolateral side in human Caco2 cells. Format: ADME, cell-based. Particulars: Caco-2.
The nature of data set [7]: Solubility of the compound at pH 4. The format is physicochemical. The note with it: buffer.
A short description of data set [8]: Solubility of the compound at pH 7. Format: physicochemical. The note with it: buffer.
Data set [9] is described as follows: Plasma protein binding in mouse. Format: ADME, cell-free.
The nature of data set [10]: Plasma protein binding in human. The format is ADME, cell-free.
The nature of data set [11]: Half-life in mouse at 3 mg/kg, iv. The note with it: in vivo. Format: ADME, organism-based.
Data set [12] in a line: AUClast in mouse at 3 mg/kg, iv. The format is ADME, organism-based. More on the design: time 0 - last, dose 3 mg/kg, route iv. Particulars: in vivo.
Data set [13] in a line: Observed volume of distribution at steady state in mouse at 3 mg/kg, iv. The format is ADME, organism-based. The note with it: in vivo, read-out: Vdss.
A short description of data set [14]: Half-life in mouse at 10 mg/kg, po. Format: ADME, organism-based. Particulars: in vivo.
The nature of data set [15]: Cmax in mouse at 10 mg/kg, po. The note with it: in vivo. More on the design: dose 10 mg/kg, route po. Format: ADME, organism-based.
Data set [16] in a line: AUClast in mouse at 10 mg/kg, po. The format is ADME, organism-based. More on the design: time 0 - last, dose 10 mg/kg, route po. The note with it: in vivo.
Data set [17] can be described thus: Oral bioavailability in mouse at 10 mg/kg. Format: ADME, organism-based. The note with it: in vivo.

Turning to `O=C1CCN(C(=O)Nc2ccc(F)c(Cl)c2)[C@H]2CCCC[C@@H]12` (relative stereo), the EC50 in the data set with Hepatitis B virus came out at 710 nM. The half-life in data set [1] (liver microsomes) is 56.8 min; in [2] (liver microsomes) it was 32 min. Also, in data set [3], the CC50 is > 100000 nM. In addition, in data set [4], the Papp A→B worked out at 14.7 ×10⁻⁶ cm/s. In addition, the Papp B→A in [5] stood at 7.8 ×10⁻⁶ cm/s. In addition, the efflux ratio in data set [6] worked out at 0.5.
In the case of `O=C1CCN(C(=O)Nc2ccc(F)c(Cl)c2)C2CCCCC12` (stereo in doubt; 61), in the data set with Hepatitis B virus, the concentration for a half-maximal effect (EC50) is 460 nM. Besides, the t1/2 in data set [1] (microsomes) came to 71 min; in data set [2] (microsomes), 56 min; in data set [11], 36 min; in data set [14] it was 42 min. The solubility in data set [7] was 239 µM (≈ 77.6 µg/mL); in [8] it was 253 µM (≈ 82.2 µg/mL). For the same molecule, the results for the PPB in [9] and in [10] were 94% and 90%, respectively. The results for the AUClast in data set [12] and in [16] were 1952 ng·h/mL and 4516 ng·h/mL, respectively. Besides, the Vd in data set [13] was found to be 0.8 L/kg. The molecule further gave a Cmax in [15] of 2727 ng/mL. The F in data set [17] worked out at 69%.
